Activity calls are given as the source filed them. No cut-off for these calls is given here.
Assays:
Monoglyceride lipase [1] = target: T1, Monoglyceride lipase (Homo sapiens, UniProt Q99685); assay: Inhibition of human recombinant his-tagged MAGL expressed in Escherichia coli assessed as hydrolysis of 4-nitrophenyl acetate after 20 mins by microplate reader
T1 sequence (Q99685 whole entry): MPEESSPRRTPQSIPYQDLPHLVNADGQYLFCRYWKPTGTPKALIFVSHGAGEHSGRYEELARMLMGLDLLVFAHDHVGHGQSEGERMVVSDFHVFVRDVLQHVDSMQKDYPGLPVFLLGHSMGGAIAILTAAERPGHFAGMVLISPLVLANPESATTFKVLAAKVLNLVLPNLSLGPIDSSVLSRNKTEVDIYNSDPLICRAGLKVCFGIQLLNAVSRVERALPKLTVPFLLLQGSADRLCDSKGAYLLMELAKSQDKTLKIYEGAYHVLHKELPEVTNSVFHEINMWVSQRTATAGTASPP

[2] = target: T2, Monoglyceride lipase (Homo sapiens) (UniProt Q99685); assay: Inhibition of human recombinant his-tagged MAGL expressed in Escherichia coli assessed as hydrolysis of 4-nitrophenyl acetate at 10 uM after 20 mins by microplate reader
T2 sequence (whole entry): T1 sequence (Q99685 whole entry)

[3] = target: T3, Fatty-acid amide hydrolase 1 (Rattus norvegicus) (UniProt P97612); assay: Inhibition of rat brain membrane FAAH assessed as [3H]-anandamide hydrolysis at 100 uM after 10 mins by liquid scintillation spectroscopy
T3 sequence (whole entry): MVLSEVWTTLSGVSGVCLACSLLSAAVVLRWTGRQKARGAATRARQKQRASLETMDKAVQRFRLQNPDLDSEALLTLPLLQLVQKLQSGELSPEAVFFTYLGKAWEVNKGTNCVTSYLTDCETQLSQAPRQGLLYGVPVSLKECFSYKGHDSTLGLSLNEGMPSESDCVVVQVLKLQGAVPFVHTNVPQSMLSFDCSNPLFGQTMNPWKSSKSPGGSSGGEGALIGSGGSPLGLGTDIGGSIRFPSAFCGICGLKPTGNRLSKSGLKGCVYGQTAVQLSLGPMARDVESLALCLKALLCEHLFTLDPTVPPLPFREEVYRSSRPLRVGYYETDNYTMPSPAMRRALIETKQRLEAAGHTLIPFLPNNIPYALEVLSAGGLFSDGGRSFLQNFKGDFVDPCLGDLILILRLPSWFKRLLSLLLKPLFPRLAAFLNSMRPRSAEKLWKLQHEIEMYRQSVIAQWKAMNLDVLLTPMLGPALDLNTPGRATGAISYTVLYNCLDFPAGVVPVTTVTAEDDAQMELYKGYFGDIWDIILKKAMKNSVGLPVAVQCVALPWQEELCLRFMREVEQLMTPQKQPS
Summary of the method: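 Membrane fraction of rat cerebella (100000g pellet resuspended in 50 mM sodium phosphate pH 8.0), diluted in 10 mM Tris-HCl, 1 mM EDTA, pH 7.2, for initial-rate conditions. [3H]-anandamide, ethanolamine-labelled, final 0.5 μM, with fatty acid-free BSA. Aqueous-phase tritium measured by liquid scintillation; blanks lacked enzyme; activity as percent of solvent-carrier control. Highest concentration 100 μM; 3–10 independent experiments.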

[4] = target: T4, Monoglyceride lipase (Rattus norvegicus) (UniProt Q8R431); assay: Inhibition of rat brain cytosolic MAGL assessed as [3H]-2-arachidonoyl glycerol hydrolysis at 100 uM after 10 mins by liquid scintillation spectroscopy
T4 sequence (whole entry): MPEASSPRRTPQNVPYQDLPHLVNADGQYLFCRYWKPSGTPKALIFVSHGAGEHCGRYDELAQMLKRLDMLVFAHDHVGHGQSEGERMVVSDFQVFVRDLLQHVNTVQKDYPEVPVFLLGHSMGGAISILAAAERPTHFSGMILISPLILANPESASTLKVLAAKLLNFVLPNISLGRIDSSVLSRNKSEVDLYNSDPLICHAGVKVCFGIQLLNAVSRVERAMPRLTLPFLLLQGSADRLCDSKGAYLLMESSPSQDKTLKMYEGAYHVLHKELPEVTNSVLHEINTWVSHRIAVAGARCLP

[5] = target: T4, Monoglyceride lipase (Rattus norvegicus); assay: Irreversible inhibition of rat brain cytosolic MAGL assessed as […] at 3 to 10 uM preincubated for 60 mins by liquid scintillation
[6] = target: T4, Monoglyceride lipase (Rattus norvegicus); assay: Irreversible inhibition of rat brain cytosolic MAGL assessed as […] at 0.1 to 1 uM preincubated for 60 mins by liquid scintillation
[7] = target: T4, Monoglyceride lipase (Rattus norvegicus); assay: Irreversible inhibition of rat brain cytosolic MAGL assessed as [3H]-2-arachidonoyl glycerol hydrolysis at 3 uM preincubated for 60 mins measured after dilution by liquid scintillation
[8] = target: T4, Monoglyceride lipase (Rattus norvegicus); assay: Irreversible inhibition of rat brain cytosolic MAGL assessed as [3H]-2-arachidonoyl glycerol hydrolysis at 3 uM preincubated for 60 mins followed by […] compound treated after dilution by liquid scintillation
[9] = target: T4, Monoglyceride lipase (Rattus norvegicus); assay: Irreversible inhibition of rat brain cytosolic MAGL assessed as [3H]-anandamide hydrolysis at 3 uM preincubated for 60 mins measured after dilution by liquid scintillation
[10] = target: T4, Monoglyceride lipase (Rattus norvegicus); assay: Irreversible inhibition of rat brain cytosolic MAGL assessed as [3H]-anandamide hydrolysis at 3 uM preincubated for 60 mins followed by […] compound treated after dilution by liquid scintillation
Monoglyceride lipase [11] = target: T1, Monoglyceride lipase; assay: Non-competitive inhibition of human recombinant MAGL assessed as 7-hydroxycoumarin level using umbelliferyl arachidonate as substrate by luminescence spectrophotometer
[12] = target: Fatty-acid amide hydrolase 1 (Rattus norvegicus) (UniProt P97612); assay: Inhibition of rat brain membrane FAAH assessed as [3H]-anandamide hydrolysis after 10 mins by liquid scintillation spectroscopy
[13] = target: Monoglyceride lipase (Rattus norvegicus) (UniProt Q8R431); assay: Inhibition of rat brain cytosolic MAGL assessed as [3H]-2-oleoylglycerol hydrolysis after 10 mins by liquid scintillation spectroscopy
[14] = target: Monoglyceride lipase (Rattus norvegicus) (UniProt Q8R431); assay: Inhibition of rat brain cytosolic MAGL assessed as [3H]-2-oleoylglycerol hydrolysis at 100 uM after 10 mins by liquid scintillation spectroscopy; details: Cytosol
[15] = target: T4, Monoglyceride lipase (Rattus norvegicus); assay: Irreversible inhibition of rat brain cytosolic MAGL assessed as [3H]-2-arachidonoyl glycerol hydrolysis at 0.1 uM preincubated for 60 mins by liquid scintillation
[16] = target: T4, Monoglyceride lipase (Rattus norvegicus); details: 10 uM
[17] = target: T4, Monoglyceride lipase (Rattus norvegicus); details: 10 uM; remark: listed apart in the source
[18] = target: T4, Monoglyceride lipase (Rattus norvegicus); details: 10 uM; remark: listed apart in the source
[19] = target: T4, Monoglyceride lipase (Rattus norvegicus); details: 10 uM; remark: listed apart in the source
[20] = target: T2, Monoglyceride lipase (Homo sapiens)

| Compound | IC50 (Monoglyceride lipase [1]) [µM] | inhibition [2] [%] | other results |
| --- | --- | --- | --- |
| O=C(CCCCCc1ccc(-c2ccccc2)cc1)OC[C@H]1CO1 | > 10 | 33 | Imax [3]: 91% |
| O=C(CCCCCc1ccc(-c2ccccc2)cc1)OC[C@@H]1CO1 | > 10 | 45 | Imax [3]: 92%; Imax [4]: > 95% |
| O=C(Cc1ccc(Cc2ccccc2)cc1)OC[C@H]1CO1 | 2.4 |  | inhibition [5]: inactive; inhibition [6]: inactive; inhibition [7]: inactive; inhibition [8]: inactive; inhibition [9]: inactive; inhibition [10]: inactive; Ki (Monoglyceride lipase [11]): 40 µM |
| O=C(CCCCCc1ccc(-c2ccccc2)cc1)OC(CO)CO | 7.5 |  |  |
| O=C(Cc1ccc(Cc2ccccc2)cc1)OC(CO)CO |  | < 10 | IC50 [12]: 0.7 µM; IC50 [13]: > 100 µM; inhibition [14]: 49% |
| CCCCC/C=C\C/C=C\C/C=C\C/C=C\CCCC(=O)OCC1CCCCO1 (stereo not given) |  |  | IC50 [13]: 5.6 µM |
| O=C(Cc1ccc(Cc2ccccc2)cc1)OC[C@@H]1CO1 |  | < 10 |  |
| O=C(Oc1ccc([N+](=O)[O-])cc1)N1CCC(C(O)(c2ccc3c(c2)OCO3)c2ccc3c(c2)OCO3)CC1 |  |  | inhibition [15]: Active |
| O=C(/C=C/c1ccc(-c2ccccc2)cc1)OCC1CO1 (racemic) | 5.1 |  | Imax [4]: 73% |
| O=C(CCc1ccc(-c2ccccc2)cc1)OCC1CO1 (racemic) | > 10 | 22 |  |
| O=C(CCCc1ccc(-c2ccccc2)cc1)OCC1CO1 (racemic) | 1.8 |  | Imax [2]: 86% |
| O=C(CCCCc1ccc(-c2ccccc2)cc1)OCC1CO1 (racemic) | 6.6 |  | Imax [3]: 87%; IC50 [12]: 4.6 µM; IC50 [13]: 2.6 µM |
| O=C(CCCCCc1ccc(-c2ccccc2)cc1)OCC1CO1 (racemic) | 4.1 |  | Imax [3]: 89%; inhibition [5]: inactive; inhibition [6]: inactive; inhibition [16]: Active; inhibition [17]: Active; inhibition [18]: Active; inhibition [19]: Active; Kic [20]: 8 µM |
| O=C(CCCCCCc1ccc(-c2ccccc2)cc1)OCC1CO1 (racemic) | > 10 | 11 |  |
| O=C(Cc1ccc(-c2ccccc2)cc1)OCC1CCCCO1 (racemic) | > 10 | 21 |  |
| O=C(CCc1ccc(-c2ccccc2)cc1)OCC1CCCCO1 (racemic) | 1.6 |  | Imax [2]: 67% |

| Compound | IC50 (Monoglyceride lipase [1]) [µM] | inhibition [2] [%] | other results |
| --- | --- | --- | --- |
| O=C(CCCc1ccc(-c2ccccc2)cc1)OCC1CCCCO1 (racemic) | > 10 | 34 |  |
| O=C(CCCCc1ccc(-c2ccccc2)cc1)OCC1CCCCO1 (racemic) | 12 |  |  |
| O=C(CCCCCc1ccc(-c2ccccc2)cc1)OCC1CCCCO1 (racemic) | > 10 | 33 |  |
| O=C(CCCCCCc1ccc(-c2ccccc2)cc1)OCC1CCCCO1 (racemic) | > 10 | 37 | Imax [4]: 83% |
| O=C(/C=C/c1ccc(-c2ccccc2)cc1)OCC1CCCCO1 (racemic) | 0.76 |  | Imax [2]: 90%; inhibition [4]: 37% |
| O=C(C/C=C/c1ccc(-c2ccccc2)cc1)OCC1CCCCO1 (racemic) | > 10 | 12 |  |
| O=C(/C=C/Cc1ccc(-c2ccccc2)cc1)OCC1CCCCO1 (racemic) | > 10 | 49 |  |
| O=C(Cc1ccc(Cc2ccccc2)cc1)OCC1CO1 (racemic) | 16 |  |  |
| O=C(CCCc1ccc(Cc2ccccc2)cc1)OCC1CO1 (racemic) | > 10 | 29 |  |
| O=C(Cc1ccc(Cc2ccccc2)cc1)OCC1CCCCO1 (racemic) |  | < 10 | Imax [4]: 96%; IC50 [12]: 6.8 µM; IC50 [13]: > 100 µM; inhibition [14]: 25% |
| O=C(CCCc1ccc(Cc2ccccc2)cc1)OCC1CCCCO1 (racemic) | > 10 | 14 | Imax [4]: 72% |
| O=C(CCc1ccc(Cc2ccccc2)cc1)OCC1CCCCO1 (racemic) |  | < 10 |  |
| O=C(CCc1ccc(Cc2ccccc2)cc1)OCC1CO1 (racemic) |  | < 10 | Imax [3]: 72% |
| O=C(Cc1ccc(-c2ccccc2)cc1)OCC1CO1 (racemic) |  | < 10 |  |
| O=C(OCC1CCCCO1)c1ccc(CCc2ccccc2)cc1 (racemic) |  | < 10 |  |
| O=C(OCC1CO1)c1ccc(CCc2ccccc2)cc1 (racemic) |  | < 10 |  |

— ChEMBL document CHEMBL2010713, “Structure-activity relationship of a new series of reversible dual monoacylglycerol lipase/fatty acid amide hydrolase inhibitors” (J Med Chem, 2012)
